The values below come from ChEMBL document CHEMBL2413022, “3-Aryl-4-acyloxyethoxyfuran-2(5H)-ones as inhibitors of tyrosyl-tRNA synthetase: synthesis, molecular docking and antibacterial evaluation” (Bioorg Med Chem, 2013).

In brackets after ≈: the same amount, converted by molar mass. A value given as a limit tells only on which side of the number the result lay.

The subject of one experiment is Candida albicans. Kind of experiment: Antifungal activity against Candida albicans ATCC 10231 by MTT assay. Type of experiment: functional. In short, it runs like this: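 LB medium; inoculum about 10⁵ cfu/mL with serially diluted compound (medium-only blank), incubated at 28 °C. MTT in PBS (3 mg/mL) added, 4–5 h at room temperature. Dye extracted 8–10 h in 10% SDS with 5% isopropanol and HCl. OD read at 570 nm, control OD 1.0–2.0; MIC50 from absorbance.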
A general note: Tetrazolium dyes change colour on reduction, which living cells bring about.

In another experiment the test system is Escherichia coli. Kind of experiment: Antibacterial activity against Escherichia coli ATCC 35218 by MTT assay. Format: functional. In short, it runs like this: (§1)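 LB medium; inoculum about 10⁵ cfu/mL added to serially diluted compound (medium-only blank) and incubated at 37 °C. Then MTT in PBS (3 mg/mL) added, 4–5 h at room temperature. Medium removed, dye extracted 8–10 h in 10% SDS with 5% isopropanol and HCl. Read OD 570 nm, control OD kept at 1.0–2.0; MIC50 taken from absorbance.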

The test system of a further experiment is Staphylococcus aureus. The experiment can be described thus: Antibacterial activity against Staphylococcus aureus ATCC 25923 by MTT assay. Type of experiment: functional. In short, it runs like this:
as §1

Experiment [1] can be described thus: Inhibition of Staphylococcus aureus tyrosyl-tRNA synthetase expressed in Escherichia coli using L-[ring-3,5-3H] tyrosine as substrate preincubated for 10 mins by liquid scintillation counting analysis. In short, it runs like this:
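Enzyme purified to about 98% (SDS–PAGE). Aminoacylation at 37 °C, final 100 mM Tris/Cl pH 7.9, 50 mM KCl. TyrRS (0.2 nM) preincubated with a range of inhibitor concentrations for 10 min at room temperature, then pre-warmed mixture added. Aliquots quenched in ice-cold 7% TCA at set intervals, filtered, counted by liquid scintillation.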

The next experiment relates to Pseudomonas aeruginosa. The experiment can be described thus: Antibacterial activity against Pseudomonas aeruginosa ATCC 27853 by MTT assay. Format: functional. In short, it runs like this: as §1

Consider `CCCC(=O)OCCOC1=C(c2ccccc2)C(=O)OC1`, for which the MIC50 (usually an inhibitory concentration at the 50% level, which refers to growth in some studies and to a panel of isolates in others) was 88.7 µg/mL (≈ 306 µM) against Candida albicans, over 100 µg/mL against Escherichia coli, 41.3 µg/mL (≈ 142 µM) with Staphylococcus aureus and 98.1 µg/mL (≈ 338 µM) against Pseudomonas aeruginosa. For the same compound, the midpoint of inhibition in experiment [1], the IC50, lay at 84.6 µM.
The corresponding values for `CCCCCC(=O)OCCOC1=C(c2ccccc2)C(=O)OC1` are 21.4 µg/mL (≈ 67.2 µM), over 100 µg/mL, 43 µg/mL (≈ 135 µM), 60.8 µg/mL (≈ 191 µM) and 47.8 µM.
The corresponding values for `CCCCCCCC(=O)OCCOC1=C(c2ccccc2)C(=O)OC1` are over 100 µg/mL, 48.8 µg/mL (≈ 141 µM), over 100 µg/mL, 56.8 µg/mL (≈ 164 µM) and 41 µM.
The corresponding values for `O=C1OCC(OCCOC(=O)c2ccccc2)=C1c1ccccc1` are over 100 µg/mL, over 100 µg/mL, 17.8 µg/mL (≈ 54.9 µM), 13.4 µg/mL (≈ 41.3 µM) and 12.8 µM.
With `O=C1OCC(OCCOC(=O)c2cccnc2)=C1c1ccccc1`, the MIC50 against Candida albicans was over 100 µg/mL; against Escherichia coli, 18.6 µg/mL (≈ 57.2 µM); in the experiment with Staphylococcus aureus it was 22.8 µg/mL (≈ 70.1 µM); against Pseudomonas aeruginosa it was 44.8 µg/mL (≈ 138 µM). Further, 26 µM corresponded to half-maximal inhibition in experiment [1] (IC50).
